Assay results reported in ChEMBL document CHEMBL1123681, “Molecular modification of anticholinergics as probes for muscarinic receptors. 2. Amino esters of alpha-methyltropic acid” (J Med Chem, 1987).

Assays:
Rattus norvegicus [1] = species: Rattus norvegicus; assay: Antispasmodic activity was calculated as molar concentration of antagonist that inhibited 50% of a standard contraction response from isolated rat ileum preparation; type: functional; conditions: read-out: ID50 (the source's name)
Cavia porcellus [2] = species: Cavia porcellus; assay: Antispasmodic activity was determined from isolated guinea pig ileum preparation
Rattus norvegicus [3] = species: Rattus norvegicus; assay: Relative potency with respect to (+/-)-3-Hydroxy-2-methyl-2-phenyl-propionic acid 2-diethylamino-ethyl ester in isolated rat ileum preparation; type: functional
Rattus norvegicus [4] = species: Rattus norvegicus; assay: Antispasmodic activity calculated as ability of compound to block ACh-induced contractions of the ileum and expressed as pA2; type: functional, organism-based; conditions: for Kb: Rattus norvegicus, Ileum, read-out: pA2 (converted)
Method in brief: (§1)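 Ileum from overnight-fasted rats killed by cervical dislocation, suspended in aerated Tyrode solution and recorded via force-displacement transducer. Contractions measured across increasing ACh concentrations, then ACh responses with antagonist present. pA2 derived by the Ariens–van Rossum method as the mean from linear regression of two or more experiments at four or more dose levels. ID50 is the molar antagonist concentration inhibiting 50% of a standard contraction.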

Rattus norvegicus [5] = species: Rattus norvegicus; assay: Antispasmodic activity was measured as percent reduction in rat ileum contraction against 300 ug/mL barium chloride 0.5 ug/mL (1.5 X 10E-6 uM); type: functional
Method in brief: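 Ileum strips from overnight-fasted rats killed by cervical dislocation, held in a tissue bath with force-displacement transducer recording. BaCl2 at 300 µg/mL, a standard dose set by a preliminary dose-response study, induced contraction; tissue washed back to baseline. Test agent equilibrated 10 min, then the same BaCl2 dose was added without washout. Percent inhibition was taken from contraction before versus after agent.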

Cavia porcellus [6] = species: Cavia porcellus; assay: Ability to inhibit 50% standard contraction response of the guinea pig ileal tissue was measured with increasing concentrations of Acetylcholine (ACh) in the tissue bath
ileum (Cavia porcellus) = assay: Antispasmodic activity was calculated as molar concentration of antagonist that inhibited 50% of a standard contraction response from isolated guinea pig ileum preparation; conditions: read-out: ID50 (the source's name)
Cavia porcellus [7] = species: Cavia porcellus; assay: Ability to inhibit 50% standard contraction response of the guinea pig ileal tissue was measured with increasing concentrations of Acetylcholine (ACh) in the tissue bath; type: functional
Rattus norvegicus [8] = species: Rattus norvegicus; assay: Antispasmodic activity was measured as percent reduction in rat ileum contraction against 300 ug/mL barium chloride 3 ug/mL (6.4X 10E-6 uM); type: functional
Method in brief: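 Rat ileum strips in a tissue bath were contracted with a standard BaCl2 dose (300 μg/mL), chosen from a preliminary dose-response, then washed back to baseline. Test compound was added and equilibrated for 10 min. Without washout, the same BaCl2 dose was given again. Percent inhibition was taken from the contraction before versus after compound.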

Rattus norvegicus [9] = species: Rattus norvegicus; assay: (§2) Antispasmodic activity was measured as uM); type: functional
Rattus norvegicus [10] = species: Rattus norvegicus; assay: as §2; type: functional; remark: listed apart in the source
Rattus norvegicus [11] = species: Rattus norvegicus; assay: as §2; type: functional; remark: listed apart in the source
Rattus norvegicus [12] = species: Rattus norvegicus; assay: Antispasmodic activity was calculated according to Ariens and van Rossum from isolated rat ileum preparations; type: functional; conditions: read-out: pA2 (converted); method in brief: as §1

Row | IC50 (Rattus norvegicus [1]) [nM] | IC50 (Rattus norvegicus [1]; Rattus norvegicus, Ileum) [nM] | SMILES | Relative potency (Rattus norvegicus [3]) | pA2 (Rattus norvegicus [4]) | Kb (Rattus norvegicus [4]) [nM] | other results
1 | 1140 |  | CCN(CC)CCOC(=O)C(C)(CO)c1ccccc1.Cl (single isomer, unassigned; (+)) | 0.27 | 5.94 |  | Log K (Cavia porcellus [2]): 6.13
2 | 31 |  | CCN(CC)CCOC(=O)C(C)(COS(=O)(=O)c1ccc(C)cc1)c1ccccc1.Cl (stereo in doubt; 2a) | 10.13 | 7.51 |  | 
3 |  | 127 | CCN(CC)CCOC(=O)C(C)(CBr)c1ccccc1.Cl (stereo unspecified) | 2.47 |  | 126 | 
4 | 172 |  | CCN(CC)CCOC(=O)C(C)(COS(=O)(=O)c1ccc(C)cc1)c1ccccc1.Cl (stereo in doubt; 2b) | 1.83 | 6.77 |  | 
5 |  |  | CN1[C@@H]2CC[C@H]1C[C@@H](OC(=O)C(CO)c1ccccc1)C2 (stereo partly specified) [ATROPINE] |  |  |  | Inhibition (Rattus norvegicus [5]): 5.9%
6 |  | 554 | CCN(CC)CCOC(=O)C(C)(CCl)c1ccccc1.Cl (stereo unspecified) | 0.57 |  | 550 | ID50 (Cavia porcellus [6]): 1170 nM
7 |  |  | CCN(CC)CCOC(=O)C(C)(COC(C)=O)c1ccccc1.Cl (stereo unspecified) | 0.8 |  |  | IC50 (ileum (Cavia porcellus)): 394 nM
8 | 314 |  | CCN(CC)CCOC(=O)C(C)(CO)c1ccccc1.Cl (racemic) |  | 6.5 |  | ID50 (Cavia porcellus [7]): 483 nM
9 | 38.9 |  | CCN(CC)CCOC(=O)C(C)(COS(=O)(=O)c1ccc(C)cc1)c1ccccc1.Cl (racemic) | 8.07 | 7.41 |  | Inhibition (Rattus norvegicus [8]): 33%
10 |  | 38.7 | CCN(CC)CCOC(=O)C(C)(CI)c1ccccc1.Cl (stereo unspecified) | 8.11 |  | 38.9 | 
11 |  | 301 | CCN(CC)CCOC(=O)C(C)(CF)c1ccccc1.Cl (stereo unspecified) | 1.04 |  | 302 | Inhibition (Rattus norvegicus [9]): 35.7%; ID50 (Cavia porcellus [7]): 411 nM; Inhibition (Rattus norvegicus [10]): 24%; Inhibition (Rattus norvegicus [11]): 15.7%
12 | 16.3 |  | CCN(CC)CCOC(=O)C(C)(CO)c1ccccc1.Cl (single isomer, unassigned; (-)) | 19.26 |  |  | Log K (Cavia porcellus [2]): 7.996; Kb (Rattus norvegicus [12]): 16.2 nM
